# Assay results: ChEMBL document CHEMBL1123134, “Diterpenoid sweeteners. Synthesis and sensory evaluation of stevioside analogues with improved organoleptic properties” (1985)
# Tests used:
# Format in all cases: functional
# Homo sapiens [1] = species: Homo sapiens; assay: Sensory evaluation was done for sweetness at a concentration of 250 p.p.m. against sample intensity relative to 10% sucrose.
# Method in brief: (§1)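 Sweetness tasted in solutions held near pH ~7, so carboxylic acids are ionized. Potency is reported two ways: on a weight basis (Pw) and on a molar basis (Pm).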
# Homo sapiens [2] = species: Homo sapiens; assay: Sensory evaluation was done at a concentration of 250 p.p.m. against other properties.
# Method in brief: (§2)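 Aqueous sample solutions were tasted at about pH 7, so carboxylic acids were in ionized form.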
# Homo sapiens [3] = species: Homo sapiens; assay: Sensory evaluation was done for sweetness at a concentration of 250 p.p.m. against compound potency calculated on a molar basis.; method in brief: as §1
# Homo sapiens [4] = species: Homo sapiens; assay: Sensory evaluation was done for sweetness at a concentration of 250 p.p.m. against compound potency calculated on weight basis.; method in brief: as §1
# Homo sapiens [5] = species: Homo sapiens; assay: Sensory evaluation was done at a concentration of 250 p.p.m. against property of bitterness.; method in brief: as §2
# Homo sapiens [6] = species: Homo sapiens; assay: Sensory evaluation was done at a concentration of 250 p.p.m. against property of sweetness.; method in brief: as §2
# Homo sapiens [7] = species: Homo sapiens; assay: Sensory evaluation was done for sweetness at a concentration of 100000 p.p.m. against compound potency calculated on weight basis.
# Method in brief: (§3)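 Solutions were tasted at about pH 7. Sweetness potency was expressed two ways: Pw, calculated on a weight basis, and Pm, calculated on a molar basis.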
# Homo sapiens [8] = species: Homo sapiens; assay: Sensory evaluation was done for sweetness at a concentration of 100000 p.p.m. against sample intensity relative to 10% sucrose.; method in brief: as §1
# Homo sapiens [9] = species: Homo sapiens; assay: Sensory evaluation was done at a concentration of 100000 p.p.m. against property of bitterness.; method in brief: as §2
# Homo sapiens [10] = species: Homo sapiens; assay: Sensory evaluation was done at a concentration of 100000 p.p.m. against property of sweetness.; method in brief: as §2
# Homo sapiens [11] = species: Homo sapiens; assay: Sensory evaluation was done for sweetness at a concentration of 100000 p.p.m. against compound potency calculated on a molar basis.; method in brief: as §3
# Homo sapiens [12] = species: Homo sapiens; assay: Sensory evaluation was done at a concentration of 100000 p.p.m. against other properties.; method in brief: as §2
SMILES,Ip (Homo sapiens [1]),Sensory evaluation (Homo sapiens [2]),Pm (Homo sapiens [3]),Pw (Homo sapiens [4]),Sensory evaluation (Homo sapiens [5]),Sensory evaluation (Homo sapiens [6]),Pw (Homo sapiens [7]),Ip (Homo sapiens [8]),Sensory evaluation (Homo sapiens [9]),Sensory evaluation (Homo sapiens [10]),Pm (Homo sapiens [11]),Sensory evaluation (Homo sapiens [12])
COc1ccc(CCC(=O)c2c(O)cc(O[C@@H]3O[C@H](CO)[C@@H](O)[C@H](O)[C@H]3O[C@@H]3O[C@@H](C)[C@H](O)[C@@H](O)[C@H]3O)cc2O)cc1O [NEOHESPERIDIN DIHYDROCHALCONE],1.2,16,860,480,3,81,–,–,–,–,–,–
OC[C@H]1O[C@@](CO)(O[C@H]2O[C@H](CO)[C@@H](O)[C@H](O)[C@H]2O)[C@@H](O)[C@@H]1O [SUCROSE],–,–,–,–,–,–,1,1,0,100,1,0
